Measurements published in article PMC9796681 (British Journal of Clinical Pharmacology, 2022).
Where “and” joins values, the source holds several entries; their conditions need not be identical. Identical values can stand only once. Entries after “also recorded” stand apart in the source; their conditions may differ. Like-named read-outs stand apart in the source and are kept apart here.

Experiments:
[1] = cited from earlier work
[2] = Population pharmacokinetic analysis; format: in vivo, human
How it was run: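 Healthy young subjects: single 80 mg dose, fasting, sampled predose to 102 h. Gout patients: 40-160 mg/day at steady state (≥7 days after dose change), up to four samples at 1–24 h post-dose. Plasma assayed by HPLC-fluorescence, LLQ 0.005 µg mL-1. Two-compartment model, first-order elimination; power covariate model normalised to median; shared random effect on availability (FVAR); food tested on ka and F.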

[3] = one-compartment model; cited from earlier work
[4] = two-compartment model; gouty; cited from earlier work
[5] = single dose 80 mg, healthy subjects

Cc1nc(-c2ccc(OCC(C)C)c(C#N)c2)sc1C(=O)O[C@@H]1O[C@H](C(=O)O)[C@@H](O)[C@H](O)[C@H]1O [Febuxostat glucuronide]
proportion of the febuxostat dose as glucuronide, excreted by the kidneys ([1]; published data): about 40%

Cc1nc(-c2ccc(OCC(C)C)c(C#N)c2)sc1C(=O)O [febuxostat]
BSV-CL/F, between-subject variability (coefficient of variation) ([2]; final model): 13.6% and 13.6 (37.4) % | BSV-FVAR, common variability on oral availability ([2]; final model): 27.7 (21.2) % | BSV-Vc/F, between-subject variability (coefficient of variation) ([2]; final model): 22% and 22.0 (35.4) % | BSV-Vp/F, between-subject variability (coefficient of variation) ([2]; final model): 19.5% and 19.5 (58.2) % | Covariate BMI (ϴ 7), power exponent on Vc/F ([2]; final model, body mass index, median 30.6 kg m^−2): 0.996 | Covariate food on ka ([2]; final model, fed status): −0.869 | Covariate food on oral availability ([2]; final model, fed status): −0.667 | reduction of absorption rate constant ka by food ([2]; final model, fed versus fasted): 87% | reduction of oral availability (relative bioavailability) by food ([2]; final model, fed versus fasted): 67% | RUV-CV%, residual unexplained variability ([2]; final model, proportional residual error): 39.9 (10.1) % | absorption rate constant ka (ϴ 5), population mean ([2]; final two-compartment model): 3.6 h⁻¹ and 3.62 h⁻¹ | apparent peripheral volume of distribution Vp/F (ϴ 4), population mean ([2]; final two-compartment model): 19.4 L | intercompartmental clearance Q (ϴ 3), population mean ([2]; final two-compartment model): 1.25 L/h | Vd/F ([2]; human, plasma, oral): 32.8 L | ka, absorption rate constant [3]: 2.52 h⁻¹ | effect of mild and moderate hepatic impairment on the pharmacokinetics ([1]; Child-Pugh class A and B): no effect; also recorded: did not affect | CL/F ([1]; Japanese subjects who had gout or were hyperuricaemic): 9.9 L/h | reduction of apparent clearance by UGT polymorphisms ([1]; UGT six and 28 variants): 22% | ka, value assumed ([1]; assumed by Hirai et al): 2.18 h⁻¹ | decline of plasma concentration over the dosage interval ([1]; dosage interval 24 h): up to 100 fold | CL/F ([1]; healthy African Americans): 10.5 L/h | CL/F ([1]; healthy Chinese subjects): 5.3 Lh^−1 | effect of food on the extent of absorption (AUC0-48) ([1]; healthy subjects, 48 h): negligible effect; also recorded: reduce the rate but not the extent of absorption | cleared by phase I metabolism (oxidation) ([1]; healthy subjects): ~ 35% | cleared by phase II metabolism (glucuronidation) ([1]; healthy subjects): ~ 40% | febuxostat eliminated from plasma in the first 9 h post-dose ([1]; healthy subjects): 81% | reduction in AUC0-24 with food ([1]; healthy subjects): 20% | reduction in C max with food ([1]; healthy subjects): 50% | mean initial half-life [1, 5]: 2 h | mean terminal half-life [1, 5]: 14 h | Residual CV [4]: 71% | Vc/F, final estimate [4]: 32.2 L | Vp/F, final estimate [4]: 22.2 L | ka, absorption rate constant [4]: 13 h⁻¹
